# Laboratory results: ChEMBL document CHEMBL1157794, “Discovery of N-[(4R)-6-(4-chlorophenyl)-7-(2,4-dichlorophenyl)-2,2-dimethyl-3,4-dihydro-2H-pyrano[2,3-b]pyridin-4-yl]-5-methyl-1H-pyrazole-3-carboxamide (MK-5596) as a novel cannabinoid-1 receptor (CB1R) inverse agonist for the treatment of obesity” (J Med Chem, 2010)
# What was measured:
# [1] = Bioavailability in Sprague-Dawley rat at 1 mg/kg, iv and 2 mg/kg, po; format: ADME, organism-based; conditions: in vivo
# Method in brief: (§1)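 Male Sprague-Dawley rats dosed 1 mg/kg iv and 2 mg/kg po; male beagle dogs and rhesus monkeys 0.2 mg/kg iv and 0.4 mg/kg po. Iv vehicle EtOH/PEG400/water 20:50:30 (rat) or 20:40:40 v/v/v (dog, monkey); oral vehicle Imwitor 742/Tween-80 1:1 w/w. Clearance, Vdss, t1/2, Cmax, F and dose-normalized oral AUC derived.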
# [2] = Half life in Sprague-Dawley rat at 1 mg/kg, iv and 2 mg/kg, po; format: ADME, organism-based; conditions: in vivo; method in brief: as §1
# [3] = Metabolic stability in bile-duct cannulated rat bile assessed as compound remaining at 2 mg/kg, po up to 72 hrs; format: ADME, organism-based; parameters: dose 2 mg/kg, route oral; conditions: read-out: Stability
# Method in brief: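 [3H]-labelled compound formulated in Imwitor 742/Tween-80 (1:1), given orally at 2 mg/kg to bile duct-cannulated rats; bile, feces and urine collected over 72 h; radioactivity recovery and radioprofiles of parent and metabolites determined.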
# [4] = Drug level in wild type MDR1a-expressing mouse plasma at 1 mg/kg, iv measured after 4 hrs; format: ADME, organism-based; parameters: dose 1 mg/kg, route intravenous; conditions: read-out: Drug uptake
# Method in brief: (§2)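 Single iv 1 mg/kg to wild-type and P-gp deficient CF-1 mice; parent levels in plasma and brain measured 4 h postdose; brain/plasma ratio calculated.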
# [5] = Drug level in wild type MDR1a-expressing mouse brain at 1 mg/kg, iv measured after 4 hrs; format: ADME, organism-based; parameters: dose 1 mg/kg, route intravenous; conditions: read-out: Drug uptake; method in brief: as §2
# [6] = Cmax in Beagle dog at 0.4 mg/kg, po; conditions: in vivo
# [7] = Half life in Beagle dog at 0.2 mg/kg, iv; format: ADME, organism-based, Canis lupus familiaris; parameters: dose 0.2 mg/kg, route intravenous; conditions: in vivo; method in brief: as §1
# [8] = Half life in rhesus monkey at 0.4 mg/kg, po; format: ADME, organism-based, Macaca mulatta; parameters: dose 0.4 mg/kg, route oral; conditions: in vivo; method in brief: as §1
# [9] = Cmax in rhesus monkey at 0.4 mg/kg, po; format: ADME, organism-based, Macaca mulatta; parameters: dose 0.4 mg/kg, route oral; conditions: in vivo; method in brief: as §1
# [10] = Plasma concentration in dog at 3 mg/kg, iv administered for 30 mins; format: ADME, organism-based, Canis lupus familiaris; parameters: dose 3 mg/kg, route intravenous
# Method in brief: (§3)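 Anesthetized dogs given iv infusions, each spread evenly over 30 min, at rising cumulative doses of 1, 3 and 10 mg/kg. Peak plasma levels were measured during each dose. Arterial pressure, heart rate and ECG intervals (PR, QRS, QTc) were monitored against vehicle-treated dogs.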
# [11] = tested on: Canis familiaris; assay: Dose normalized AUC in Beagle dog at 0.4 mg/kg, po; conditions: in vivo
# [12] = Bioavailability in Beagle dog at 0.2 mg/kg, iv; format: ADME, organism-based, Canis lupus familiaris; conditions: in vivo; method in brief: as §1
# [13] = Ratio of drug level in brain to plasma in diet-induced obese rat at 0.3 mg/kg, po measured after 18 hrs of last dose on day 13; format: ADME, organism-based; parameters: dose 0.3 mg/kg, route oral; conditions: brain and plasma, read-out: BPR
# Method in brief: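 DIO rats dosed daily for 13 days at 0.3 mg/kg in the chronic efficacy study. Plasma and brain levels determined 18 h after the last dose. Brain/plasma exposure ratio calculated.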
# [14] = Oral bioavailability in rhesus monkey at 0.4 mg/kg; format: ADME, organism-based, Macaca mulatta; conditions: in vivo
# Method in brief: (§4)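 Male Sprague-Dawley rats received 1 mg/kg iv and 2 mg/kg po. Male beagle dogs and rhesus monkeys received 0.2 mg/kg iv and 0.4 mg/kg po. The iv solution was EtOH/PEG400/water, 20:50:30 v/v/v for rats and 20:40:40 v/v/v for dogs and monkeys. The oral solution was Imwitor742/Tween-80 (1:1 w/w) for all species.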
# [15] = Ratio of drug level in brain to plasma in P-gp deficient CF1 mouse at 1 mg/kg, iv measured after 4 hrs; format: ADME, organism-based; parameters: dose 1 mg/kg, route intravenous; conditions: brain and plasma, read-out: BPR
# Method in brief: (§5)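 Single iv dose of 1 mg/kg given to wild-type and P-gp deficient CF-1 mice. Parent levels in plasma and brain determined 4 h postdose. Brain-to-plasma ratio calculated from these levels.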
# [16] = Drug level in diet-induced obese rat brain at 0.3 mg/kg, po measured after 18 hrs of last dose on day 13; format: ADME, organism-based; parameters: dose 0.3 mg/kg, route oral; conditions: read-out: Drug uptake
# Method in brief: (§6)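 At end of 13-day chronic efficacy study in DIO rats dosed orally at 0.3 mg/kg, plasma and brain drug levels measured 18 h after last dose.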
# [17] = Plasma clearance in Sprague-Dawley rat at 1 mg/kg, iv and 2 mg/kg, po; format: ADME, organism-based; method in brief: as §4
# [18] = Drug level in diet-induced obese rat plasma at 0.3 mg/kg, po measured after 18 hrs of last dose on day 13; format: ADME, organism-based; parameters: dose 0.3 mg/kg, route oral; conditions: read-out: Drug uptake; method in brief: as §6
# [19] = tested on: Rhesus monkey; assay: Dose normalized AUC in rhesus monkey at 0.4 mg/kg, po; format: ADME, organism-based, Macaca mulatta; parameters: dose 0.4 mg/kg, route oral; conditions: in vivo; method in brief: as §1
# [20] = Ratio of drug level in brain to plasma in diet-induced obese rat at 0.3 mg/kg, po measured after 24 hrs of last dose on day 13; format: ADME, organism-based; parameters: dose 0.3 mg/kg, route oral; conditions: brain and plasma, read-out: BPR
# Method in brief: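 Separate 13-day parallel pharmacokinetic study in DIO rats at 0.3 mg/kg. Plasma and brain exposures determined 24 h after the last dose. Brain/plasma ratio calculated.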
# [21] = Ratio of drug level in brain to plasma in wild type MDR1a-expressing mouse at 1 mg/kg, iv measured after 4 hrs; format: ADME, organism-based; parameters: dose 1 mg/kg, route intravenous; conditions: brain and plasma, read-out: BPR; method in brief: as §5
# [22] = Plasma concentration in dog at 1 mg/kg, iv administered for 30 mins; format: ADME, organism-based, Canis lupus familiaris; parameters: dose 1 mg/kg, route intravenous; method in brief: as §3
# [23] = Drug level in diet-induced obese rat plasma at 0.3 mg/kg, po measured after 24 hrs of last dose on day 13; format: ADME, organism-based; parameters: dose 0.3 mg/kg, route oral; conditions: read-out: Drug uptake
# Method in brief: (§7)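 Separate parallel 13-day pharmacokinetic study in DIO rats at 0.3 mg/kg; plasma and brain levels determined 24 h after last dose.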
# [24] = Drug level in P-gp deficient CF1 mouse plasma at 1 mg/kg, iv measured after 4 hrs; format: ADME, organism-based; parameters: dose 1 mg/kg, route intravenous; conditions: read-out: Drug uptake; method in brief: as §2
# [25] = Plasma concentration in dog at 10 mg/kg, iv administered for 30 mins; format: ADME, organism-based, Canis lupus familiaris; parameters: dose 10 mg/kg, route intravenous; method in brief: as §3
# [26] = Plasma clearance in Beagle dog at 0.2 mg/kg, iv; format: ADME, organism-based, Canis lupus familiaris; parameters: dose 0.2 mg/kg, route intravenous; method in brief: as §4
# [27] = tested on: Rhesus monkey; assay: Volume of distribution at steady state in rhesus monkey at 0.4 mg/kg, po; format: ADME, organism-based, Macaca mulatta; parameters: dose 0.4 mg/kg, route oral; conditions: in vivo; method in brief: as §4
# [28] = Volume of distribution at steady state in Sprague-Dawley rat at 1 mg/kg, iv and 2 mg/kg, po; format: ADME, organism-based; conditions: in vivo, read-out: Vdss; method in brief: as §4
# [29] = tested on: Rattus norvegicus; assay: Dose normalized AUC in Sprague-Dawley rat assessed as per mg of plasma protein at 2 mg/kg, po; format: ADME, organism-based; parameters: dose 2 mg/kg, route oral; conditions: in vivo
# [30] = Drug level in diet-induced obese rat brain at 0.3 mg/kg, po measured after 24 hrs of last dose on day 13; format: ADME, organism-based; parameters: dose 0.3 mg/kg, route oral; conditions: read-out: Drug uptake; method in brief: as §7
# [31] = Drug level in P-gp deficient CF1 mouse brain at 1 mg/kg, iv measured after 4 hrs; format: ADME, organism-based; parameters: dose 1 mg/kg, route intravenous; conditions: read-out: Drug uptake; method in brief: as §2
# [32] = Cmax in Sprague-Dawley rat at 1 mg/kg, iv and 2 mg/kg, po; format: ADME, organism-based; conditions: in vivo; method in brief: as §1
# [33] = Plasma clearance in rhesus monkey at 0.4 mg/kg, po; format: ADME, organism-based, Macaca mulatta; parameters: dose 0.4 mg/kg, route oral; method in brief: as §4
# [34] = Volume of distribution at steady state in Beagle dog at 0.2 mg/kg, iv; format: ADME, organism-based, Canis lupus familiaris; parameters: dose 0.2 mg/kg, route intravenous; conditions: in vivo, read-out: Vdss; method in brief: as §4
compound,measurement,setting,value
"CC1(C)CC(NC(=O)CC(O)C(F)(F)F)c2cc(-c3ccc(Cl)cc3)c(-c3ccc(Cl)cc3Cl)nc2O1 (racemic) [N-[6-(4-CHLOROPHENYL)-7-(2,4-DICHLOROPHENYL)-2,2-DIMETHYL-3,4-DIHYDRO-2H-PYRANO[2,3-B]PYRIDINE-4-YL]-4,4,4-TRIFLUORO-3-HYDROXYBUTANAMIDE (DIASTEREOMERIC MIX)]",bioavailability,[1],41%
same,half-life,[2],492 min
CC1(C)C[C@@H](NC(=O)c2ccccc2O)c2cc(-c3ccc(Cl)cc3)c(-c3ccc(Cl)cc3Cl)nc2O1,bioavailability,[1],1%
same,half-life,[2],114 min
"CC(O)C(=O)NC1CC(C)(C)Oc2nc(-c3ccc(Cl)cc3Cl)c(-c3ccc(Cl)cc3)cc21 (single isomer, unassigned)",bioavailability,[1],100%
same,half-life,[2],474 min
CC1(C)C[C@@H](NC(=O)c2ccccc2N)c2cc(-c3ccc(Cl)cc3)c(-c3ccc(Cl)cc3Cl)nc2O1,bioavailability,[1],5%
same,half-life,[2],444 min
Cc1cc(C(=O)N[C@@H]2CC(C)(C)Oc3nc(-c4ccc(Cl)cc4Cl)c(-c4ccc(Cl)cc4)cc32)n[nH]1,remaining at 72 h,[3],30%
same,concentration at 4 h,[4],410 nM
same,concentration at 4 h,[5],270 nM
same,Cmax,[6],150 nM
same,half-life,[7],2.5 days
same,half-life,[8],900 min
same,Cmax,[9],90 nM
same,concentration at 0.5 h,[10],3.26 µM
same,bioavailability,[1],91%
same,AUC,[11],18 µM·kg·h/mg
same,bioavailability,[12],65%
same,Kp at 18 h,[13],0.63
same,bioavailability,[14],46%
same,Kp at 4 h,[15],4.66
same,concentration at 18 h,[16],110 nM
same,clearance,[17],4.5 mL/min/kg
same,concentration at 18 h,[18],180 nM
same,AUC,[19],6.1 µM·kg·h/mg
same,Kp at 24 h,[20],0.55
same,Kp at 4 h,[21],0.66
same,concentration at 0.5 h,[22],1630 nM
same,concentration at 24 h,[23],135 nM
same,concentration at 4 h,[24],300 nM
same,concentration at 0.5 h,[25],6.96 µM
same,clearance,[26],1.1 mL/min/kg
same,Vdss,[27],2.4 L/kg
same,Vd,[28],3 L/kg
same,AUC,[29],11 µM·kg·h/mg
same,half-life,[2],510 min
same,concentration at 24 h,[30],74 nM
same,concentration at 4 h,[31],1400 nM
same,Cmax,[32],1030 nM
same,CL/F,[33],2.3 mL/min/kg
same,Vd,[34],5.7 L/kg
